“Also recorded” adds a separate entry of the source. Read-outs that look alike come from different tables or passages of the source.
Columns and labels:
TNFR1 [1] = target: T1, TNFR1 (Homo sapiens, UniProt P19438); assay: SPR-based binding assay, immobilized TNFR1; details: read-out: Kd for TNFR1, 4 to 256 μM, steady-state affinity model
T1 sequence (P19438 30-455): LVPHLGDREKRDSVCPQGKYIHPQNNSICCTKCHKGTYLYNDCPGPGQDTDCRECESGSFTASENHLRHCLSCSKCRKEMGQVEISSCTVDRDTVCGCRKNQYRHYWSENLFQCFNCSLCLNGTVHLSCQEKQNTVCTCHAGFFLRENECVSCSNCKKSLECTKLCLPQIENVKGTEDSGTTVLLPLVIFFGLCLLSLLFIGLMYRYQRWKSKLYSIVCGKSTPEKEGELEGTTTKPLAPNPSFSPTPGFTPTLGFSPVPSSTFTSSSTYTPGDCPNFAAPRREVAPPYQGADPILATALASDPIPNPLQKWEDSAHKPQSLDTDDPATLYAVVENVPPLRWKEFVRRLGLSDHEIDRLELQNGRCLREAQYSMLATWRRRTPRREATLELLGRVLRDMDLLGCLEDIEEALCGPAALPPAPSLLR
Summary of the method: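 Human TNFR1 in 10 mM sodium acetate, pH 5.5, amine-coupled to a CM5 chip. Single-concentration screen at 50 μM in PBS with 5% DMSO, 120 s injection at 30 μL/min. For affinity, 4–256 μM in the same buffer was passed over reference and active channels at 30 μL/min, with 120 s association and 120 s dissociation. Kd from a steady-state affinity fit.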

L929 cells = assay: TNF-α-induced L929 cytotoxicity; format: cell-based; details: 25–200 μM, 10 ng/mL TNF-α and 1 μg/mL actinomycin D, 18 h
Summary of the method: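 L929 cells seeded at 2.0 × 10⁴ cells/well and cultured overnight. Test compound (25–200 μM) was premixed with 10 ng/mL TNF-α plus 1 μg/mL actinomycin D, then added for 18 h. Viability was read by microscopy and CCK-8 (OD 450 nm). %I = (OD AMD+TNF+compound − OD AMD+TNF)/(OD AMD − OD AMD+TNF) × 100. Three independent experiments in triplicate, mean ± SEM.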

TNF-α [2] = target: TNF-α (Homo sapiens, UniProt P01375); assay: SPR-based binding assay, immobilized TNF-α; details: read-out: Kd (μM) TNF-α, 2–128 μM, PBS with 5% DMSO
Summary of the method: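 Human TNF-α at 50 μg/mL in 10 mM sodium acetate, pH 5.0, amine-coupled to a CM5 chip. Hits were screened at 50 μM in PBS running buffer with 5% DMSO. A 2–128 μM concentration series was injected for 120 s, with 120 s dissociation. Kd came from fitting the sensorgrams in evaluation software. Representative of three independent experiments.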

TNF-α [3] = details: read-out: Kd TNF-α; cited from earlier work
TNFR1 [4] = details: cited from earlier work

Chain of TNF-α (Homo sapiens, UniProt P01375) (P01375 77-233 limits assumed): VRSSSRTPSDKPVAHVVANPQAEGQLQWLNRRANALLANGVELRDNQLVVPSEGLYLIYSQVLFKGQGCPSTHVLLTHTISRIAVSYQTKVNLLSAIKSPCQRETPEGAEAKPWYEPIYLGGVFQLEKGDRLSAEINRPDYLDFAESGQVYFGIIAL

| Kd (TNF-α [2]) | Compound | Inhibition of TNF-α-mediated cytotoxicity on L929 cells (in words) (L929 cells) | also measured |
| --- | --- | --- | --- |
| 11 µM | O=c1c(N=Nc2nc3ccccc3s2)c(-c2ccccc2)[nH]n1-c1ccc([N+](=O)[O-])cc1 [Compound T1] | dose-dependent inhibition; also recorded: activities similar to that of C87 | – |
| 58 µM | O=C1Nc2c(S(=O)(=O)Nc3ccccc3)cc(S(=O)(=O)Nc3ccccc3)c3cccc1c23 [Compound T2] | no activity | – |
| 113 µM | O=C(O)CCC(=O)Nc1sc2c(c1C(=O)Nc1cccc3ccccc13)CCCC2 [Compound T4] | no activity | – |

Continued, compound first:

| Compound | Kd (TNF-α [2]) | Inhibition of TNF-α-mediated cytotoxicity on L929 cells (in words) (L929 cells) | also measured |
| --- | --- | --- | --- |
| O=C(NCc1ccc2c(c1)OCO2)C1CCCN(c2ncnc3nc[nH]c23)C1 (centres unmarked) [Compound R1] | – | dose-dependent inhibition; also recorded: activities similar to that of C87 | Kd (TNFR1 [1]): 16 µM |
| Cc1cc2occ(CN(C)CCN(C)Cc3cn(-c4cccc(C(F)(F)F)c4)c4ccccc34)c(=O)c2cc1C [SPD-304] | – | – | Kd (TNF-α [3]): 5.36 µM |
| TNF-α | – | – | Kd (TNFR1 [4]; read-out: Kd for binding of TNF-α to TNFR1): 0.00176 µM |
| physcion-8-O-β-D-monoglucoside [reference compound] | – | – | Kd (TNFR1 [4]; read-out: Kd TNFR1): 0.376 µM |

Reference: PMC6732210 (Journal of chemical information and modeling, 2017)
